Data: ChEMBL document CHEMBL2396525, “Synthesis and anti-HCMV activity of 1-[ω-(phenoxy)alkyl]uracil derivatives and analogues thereof” (Bioorg Med Chem, 2013)
The source made the active and inactive calls. The rule behind the calls is not given here.

What was measured:
[1] = tested on: Human immunodeficiency virus 2; assay: Antiviral activity against HIV2 ROD infected in human CEM cells assessed as inhibition of virus-induced giant cell formation after 4 to 5 days; type: functional, organism-based; settings: ISOLATE ROD, CCRF-CEM
In short: (§1)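 CEM cells at about 3 × 10^5 cells/mL were infected with 100 CCID50 of HIV per mL, with compound dilutions present. They were incubated 4–5 days at 37 °C in humidified CO2, and syncytia were scored microscopically. EC50 is the concentration that inhibits giant cell formation by 50%.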

[2] = tested on: Human immunodeficiency virus 1; assay: Antiviral activity against HIV1 3B infected in human CEM cells assessed as inhibition of virus-induced giant cell formation after 4 to 5 days; type: functional, organism-based; settings: CCRF-CEM; in short: as §1
Feline coronavirus = assay: Antiviral activity against Feline coronavirus; type: functional, organism-based
Sindbis virus = assay: Antiviral activity against Sindbis virus; type: functional, organism-based
In short: (§2)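 Confluent HEL, Vero, HeLa or MDCK cell cultures were inoculated with 100 CCID50 of virus alongside varying compound concentrations. Cytopathicity was scored when it reached completion in untreated virus controls. EC50 is the concentration that reduces virus-induced cytopathogenicity by 50%.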

Punta Toro virus = assay: Antiviral activity against Punta Toro virus; type: functional, organism-based; in short: as §2
Influenza B virus = assay: Antiviral activity against Influenza B virus; type: functional, organism-based
In short: (§3)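 The assay was a cell-based cytopathicity inhibition test on confluent monolayers with serial compound dilutions. EC50 was the concentration that reduced virus-induced cytopathicity by 50%.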

[3] = tested on: Mammalian orthoreovirus 1; assay: Antiviral activity against Reovirus-1; type: functional, organism-based; in short: as §2
Influenza A virus [4] = assay: Antiviral activity against Influenza virus A virus H3N2; type: functional, organism-based; in short: as §3
Human respirovirus 3 = assay: Antiviral activity against Parainfluenza virus 3; type: functional, organism-based; in short: as §2
Influenza A virus [5] = assay: Antiviral activity against Influenza virus A virus H1N1; type: functional, organism-based; in short: as §3
Coxsackievirus B4 = assay: Antiviral activity against Coxsackie B4 virus; type: functional, organism-based; in short: as §2
[6] = tested on: Vesicular stomatitis virus; assay: Antiviral activity against Vesicular stomatitis virus; type: functional, organism-based
[7] = tested on: Respiratory syncytial virus; assay: Antiviral activity against Respiratory syncytial virus Long; type: functional, organism-based; in short: as §2
Vaccinia virus = assay: Antiviral activity against Vaccinia virus Lederle; type: functional, organism-based; settings: Orthopoxvirus vaccinia
Human alphaherpesvirus 3 [8] = assay: Antiviral activity against Varicella-zoster virus YS; type: functional, organism-based
In short: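 VZV was assayed by plaque formation. Confluent cell cultures received 10 or 100 PFU with varying compound concentrations, and plaques were recorded once complete in untreated infected controls. EC50 is the concentration that reduces plaque formation by 50%.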

Human alphaherpesvirus 3 [9] = assay: Antiviral activity against Varicella-zoster virus OKA; type: functional; settings: strain Oka vaccine
In short: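 Confluent cell monolayers were infected with 10 or 100 PFU of VZV in the presence of serial compound dilutions. Plaque formation was recorded once untreated infected controls reached completion. EC50 was the concentration that reduced plaque formation by 50%.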

Human alphaherpesvirus 2 [10] = assay: Antiviral activity against Herpes simplex virus type 2 Lyons; type: functional, organism-based; in short: as §2
Human alphaherpesvirus 2 [11] = assay: Antiviral activity against Herpes simplex virus type 2 G; type: functional, organism-based; settings: strain G; in short: as §2
Human alphaherpesvirus 1 [12] = assay: Antiviral activity against thymidine kinase deficient acyclovir-resistant Herpes simplex virus type 1 KOS; type: functional, organism-based
Human alphaherpesvirus 1 [13] = assay: Antiviral activity against Herpes simplex virus type 1 KOS; type: functional, organism-based; in short: as §2
HEL = assay: Cytotoxicity against HEL; type: cell-based; settings: human
Human betaherpesvirus 5 [14] = assay: Antiviral actiivty against Human herpesvirus 5 Davis infected in HEL assessed as reduction of virus-induced plaque formation; type: functional, organism-based; settings: Human betaherpesvirus 5, Davis
In short: (§4)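 HCMV strains AD-169 and Davis were tested on confluent human embryonic lung fibroblast monolayers infected with 100 PFU in the presence of serial compound concentrations. Plaques were counted once formation was complete in untreated infected controls. EC50 is the concentration that cuts plaque formation by 50%.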

Human betaherpesvirus 5 [15] = assay: Antiviral actiivty against Human herpesvirus 5 AD169 infected in HEL assessed as reduction of virus-induced plaque formation; type: functional, organism-based; settings: Human betaherpesvirus 5, AD169; in short: as §4
[16] = Cytotoxicity against HEL assessed as minimum cytotoxic concentration required to cause microscopically detectable alteration in cell morphology; type: cell-based; settings: human, HEL cells

Row | Structure (SMILES) | Activity [1] | Activity [2] | Activity (Feline coronavirus) | Activity (Sindbis virus) | Activity (Punta Toro virus) | Activity (Influenza B virus) | Activity [3] | Activity (Influenza A virus [4]) | Activity (Human respirovirus 3) | Activity (Influenza A virus [5]) | Activity (Coxsackievirus B4) | Activity [6] | Activity [7] | Activity (Vaccinia virus) | Activity (Human alphaherpesvirus 3 [8]) | Activity (Human alphaherpesvirus 3 [9]) | Activity (Human alphaherpesvirus 2 [10]) | Activity (Human alphaherpesvirus 2 [11]) | Activity (Human alphaherpesvirus 1 [12]) | Activity (Human alphaherpesvirus 1 [13]) | also measured
1 | Cc1ccccc1OCCCCCn1ccc(=O)[nH]c1=O | inactive | inactive | inactive | inactive | inactive | inactive | inactive | inactive | inactive | inactive | inactive | inactive | inactive | inactive | inactive | inactive | inactive | inactive | inactive | inactive | CC50 (HEL): > 100 µM; EC50 (Human betaherpesvirus 5 [14]): > 100 µM; EC50 (Human betaherpesvirus 5 [15]): > 100 µM; MCC [16]: > 100 µM
2 | O=C(O)c1ccc(OCCCCCn2ccc(=O)[nH]c2=O)cc1 | inactive | inactive | inactive | inactive | inactive | inactive | inactive | inactive | inactive | inactive | inactive | inactive | inactive | inactive | inactive | inactive | inactive | inactive | inactive | inactive | EC50 (Human betaherpesvirus 5 [14]): > 100 µM; EC50 (Human betaherpesvirus 5 [15]): > 100 µM; MCC [16]: > 100 µM
3 | O=c1ccn(CCCCCOc2ccc(-c3ccccc3)cc2)c(=O)[nH]1 | inactive | inactive | inactive | inactive | inactive | inactive | inactive | inactive | inactive | inactive | inactive | inactive | inactive | inactive | inactive | inactive | inactive | inactive | inactive | inactive | EC50 (Human betaherpesvirus 5 [14]): 54 µM; EC50 (Human betaherpesvirus 5 [15]): > 20 µM; MCC [16]: 100 µM
4 | O=c1ccn(CCCOc2ccc(Br)cc2)c(=O)[nH]1 | inactive | inactive | inactive | inactive | inactive | inactive | inactive | inactive | inactive | inactive | inactive | inactive | inactive | inactive | inactive | inactive | inactive | inactive | inactive | inactive | EC50 (Human betaherpesvirus 5 [14]): > 100 µM; EC50 (Human betaherpesvirus 5 [15]): > 100 µM; MCC [16]: > 100 µM
5 | CC(C)(C)c1ccc(OCCCCCn2ccc(=O)[nH]c2=O)cc1 | inactive | inactive | inactive | inactive | inactive | inactive | inactive | inactive | inactive | inactive | inactive | inactive | inactive | inactive | inactive | inactive | inactive | inactive | inactive | inactive | CC50 (HEL): 40 µM; EC50 (Human betaherpesvirus 5 [14]): 12 µM; EC50 (Human betaherpesvirus 5 [15]): 14 µM; MCC [16]: 100 µM
6 | O=c1ccn(CCCCCOc2ccc([N+](=O)[O-])cc2)c(=O)[nH]1 | inactive | inactive | inactive | inactive | inactive | inactive | inactive | inactive | inactive | inactive | inactive | inactive | inactive | inactive | inactive | inactive | inactive | inactive | inactive | inactive | EC50 (Human betaherpesvirus 5 [14]): > 4 µM; EC50 (Human betaherpesvirus 5 [15]): > 4 µM; MCC [16]: 20 µM
